Measured values taken from ChEMBL document CHEMBL5257161, “Mycobacterium tuberculosis CitA activity is modulated by cysteine oxidation and pyruvate binding” (RSC Med Chem, 2023).

Tests used:
[1] = tested on: Mycobacterium tuberculosis; assay: Binding affinity to Mycobacterium tuberculosis CitA R149E mutant expressed in Escherichia coli cells assessed as change in melting temperature by thermal shift assay
Procedure, shortened: (§1)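 Thermal shift used 25 μM purified protein in 50 mM Tris pH 8.0 with 2 mM ligand (sodium pyruvate, OAA, or both), plus Protein Thermal Shift dye at 2X final. ΔTm was taken from the melt-curve derivative relative to protein without ligand.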

[2] = tested on: Mycobacterium tuberculosis; assay: Binding affinity to Mycobacterium tuberculosis CitA R149E mutant expressed in Escherichia coli cells assessed as change in melting temperature in presence of pyruvate by thermal shift assay; procedure, shortened: as §1
[3] = tested on: Mycobacterium tuberculosis; assay: Binding affinity to Mycobacterium tuberculosis CitA R153ZM mutant expressed in Escherichia coli cells assessed as change in melting temperature by thermal shift assay; procedure, shortened: as §1
[4] = tested on: Mycobacterium tuberculosis; assay: Binding affinity to Mycobacterium tuberculosis CitA R153ZM mutant expressed in Escherichia coli cells assessed as change in melting temperature in presence of pyruvate by thermal shift assay; procedure, shortened: as §1
[5] = tested on: Mycobacterium tuberculosis; assay: Binding affinity to Mycobacterium tuberculosis CitA R149E mutant expressed in Escherichia coli cells assessed as apparent Km by Michaelis-Menten analysis
Procedure, shortened: (§2)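 His-tagged CitA (wild type or variant) was expressed in E. coli, purified by cobalt affinity and size exclusion, then dialysed against 20 mM Tris pH 8.0. Activity was measured by DTNB (300 μM) thiol detection of released CoA at 412 nm, with OAA and AcCoA substrates and 10 nM enzyme, in 50 mM Tris pH 8.0 at 25 °C. A no-enzyme control was run. Triplicate runs were fitted to Michaelis–Menten.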

[6] = tested on: Mycobacterium tuberculosis; assay: Binding affinity to Mycobacterium tuberculosis CitA R153M mutant expressed in Escherichia coli cells assessed as apparent Km by Michaelis-Menten analysis; procedure, shortened: as §2
[7] = tested on: Mycobacterium tuberculosis; assay: Binding affinity to Mycobacterium tuberculosis CitA R149E mutant expressed in Escherichia coli cells assessed as Vmax by Michaelis-Menten analysis; procedure, shortened: as §2
[8] = tested on: Mycobacterium tuberculosis; assay: Binding affinity to Mycobacterium tuberculosis CitA R153M mutant expressed in Escherichia coli cells assessed as Vmax by Michaelis-Menten analysis; procedure, shortened: as §2
[9] = tested on: Mycobacterium tuberculosis; assay: Binding affinity to Mycobacterium tuberculosis CitA R149E mutant expressed in Escherichia coli cells assessed as catalytic constant by Michaelis-Menten analysis; procedure, shortened: as §2
[10] = tested on: Mycobacterium tuberculosis; assay: Binding affinity to Mycobacterium tuberculosis CitA R153M mutant expressed in Escherichia coli cells assessed as catalytic constant by Michaelis-Menten analysis; procedure, shortened: as §2
[11] = tested on: Mycobacterium tuberculosis; assay: Binding affinity to Mycobacterium tuberculosis CitA R149E mutant expressed in Escherichia coli cells assessed as Kcat/Km by Michaelis-Menten analysis; procedure, shortened: as §2
[12] = tested on: Mycobacterium tuberculosis; assay: Binding affinity to Mycobacterium tuberculosis CitA R153M mutant expressed in Escherichia coli cells assessed as Kcat/Km by Michaelis-Menten analysis; procedure, shortened: as §2
[13] = tested on: Mycobacterium tuberculosis; assay: Binding affinity to Mycobacterium tuberculosis CitA R149E mutant expressed in Escherichia coli cells assessed as change in melting temperature in presence of oxaloacetate by thermal shift assay; procedure, shortened: as §1
[14] = tested on: Mycobacterium tuberculosis; assay: Binding affinity to Mycobacterium tuberculosis CitA R153ZM mutant expressed in Escherichia coli cells assessed as change in melting temperature in presence of oxaloacetate by thermal shift assay; procedure, shortened: as §1

Row | Structure (SMILES) | ΔTm [1] | ΔTm [2] | ΔTm [3] | ΔTm [4] | Km [5] | Km [6] | Vmax [7] | Vmax [8] | kcat [9] | kcat [10] | kcat/Km [11] | kcat/Km [12] | ΔTm [13] | ΔTm [14]
1 | O=C(O)CC(=O)C(=O)O | 10.8 °C | 10.7 °C | 14.3 °C | 14.3 °C | 11.7 µM | 3.2 µM | 2.8 µM/min | 2 µM/min | 4.68 s⁻¹ | 3.3 s⁻¹ | 400000 M⁻¹ s⁻¹ | 1.05e+06 M⁻¹ s⁻¹ |  | 
2 | CC(=O)C(=O)O | 0.47 °C |  | 0.51 °C |  |  |  |  |  |  |  |  |  | 10.7 °C | 14.3 °C
